Molecules are shown by their SMILES.

Assay [1] has as its system Acinetobacter calcoaceticus. Nature of the assay: Antimicrobial activity against Acinetobacter calcoaceticus isolate C35 harboring sul1 to sul3 genes assessed as antibiotic resistance breakpoint by agar dilution method. Type of assay: functional. The gist of the method: (§1)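 Agar dilution on Iso-Sensitest agar for MICs and resistance breakpoints. Each isolate's inoculum (100 μl) was adjusted to OD600 0.4. Isolates came from soil cores of a field given pig slurry, or from the pig slurry itself. They were picked from nonselective or antibiotic plates incubated aerobically at 28°C, purified by restreaking, checked for sul genes by PCR and identified by 16S rRNA sequencing.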

The subject of another assay is Bacillus psychrodurans. The experiment in a line: Antimicrobial activity against Bacillus psychrodurans isolate C328 harboring sul1 to sul3 genes assessed as antibiotic resistance breakpoint by agar dilution method. Type of assay: functional, Psychrobacillus psychrodurans. In a few lines: as §1
In general terms: In agar dilution the substance is mixed into plates at graded concentrations.

Assay [2] is described as follows: Antimicrobial activity against Psychrobacter ikaite isolate C713 harboring sul1 to sul3 genes assessed as antibiotic resistance breakpoint by agar dilution method. Type of assay: functional. In a few lines: (§2)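 Isolates were recovered from manured clay soil or pig slurry on Iso-Sensitest agar at 28°C. sul genes were detected by PCR, and identity was assigned by ~800 bp 16S rRNA sequencing. MICs and resistance breakpoints were found by agar dilution on Iso-Sensitest agar, with each inoculum (100 μl) adjusted to OD600 0.4.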

In assay [3] the test system is Acinetobacter calcoaceticus. The experiment in a line: Antimicrobial activity against Acinetobacter calcoaceticus isolate C36 harboring sul1 to sul3 genes assessed as antibiotic resistance breakpoint by agar dilution method. Format: functional. In a few lines: as §1
Assay [4] can be described thus: Antimicrobial activity against Psychrobacter ikaite isolate C20 harboring sul1 to sul3 genes assessed as antibiotic resistance breakpoint by agar dilution method. Type of assay: functional. The gist of the method:
as §1

A further assay relates to Pseudomonas putida. Nature of the assay: Antimicrobial activity against Pseudomonas putida isolate C231 harboring sul1 to sul3 genes assessed as antibiotic resistance breakpoint by agar dilution method. Format: functional. The gist of the method:
as §1

In assay [5] the test system is Acinetobacter lwoffii. Nature of the assay: Antimicrobial activity against Acinetobacter lwoffii isolate C15 harboring sul1 to sul3 genes assessed as antibiotic resistance breakpoint by agar dilution method. Type of assay: functional. In a few lines:
as §1

In assay [6] the test system is Acinetobacter rhizosphaerae. Nature of the assay: Antimicrobial activity against Acinetobacter rhizosphaerae isolate C44 harboring sul1 to sul3 genes assessed as antibiotic resistance breakpoint by agar dilution method. Type of assay: functional. The gist of the method:
as §1

Assay [7] concerns Psychrobacter frigidicola. The experiment in a line: Antimicrobial activity against Psychrobacter frigidicola isolate C712 harboring sul1 to sul3 genes assessed as antibiotic resistance breakpoint by agar dilution method. Type of assay: functional. The gist of the method: as §1
Assay [8] can be described thus: Antimicrobial activity against Acinetobacter sp. An9 isolate PGS49 harboring sul1 to sul3 genes assessed as antibiotic resistance breakpoint by agar dilution method. Format: functional. In a few lines:
as §1

A further assay has as its system Shigella flexneri. Nature of the assay: Antimicrobial activity against Shigella flexneri isolate C506 harboring sul1 to sul3 genes assessed as antibiotic resistance breakpoint by agar dilution method. Format: functional. In a few lines: as §2
Assay [9] concerns Acinetobacter lwoffii. The experiment in a line: Antimicrobial activity against Acinetobacter lwoffii isolate PGS47 harboring sul1 to sul3 genes assessed as antibiotic resistance breakpoint by agar dilution method. Type of assay: functional. In a few lines: as §1
For assay [10], the system named is Acinetobacter lwoffii. Nature of the assay: Antimicrobial activity against Acinetobacter lwoffii isolate C37 harboring sul1 to sul3 genes assessed as antibiotic resistance breakpoint by agar dilution method. Type of assay: functional. In a few lines:
as §1

Assay [11] concerns Arthrobacter arilaitensis. The experiment in a line: Antimicrobial activity against Arthrobacter arilaitensis isolate C361 harboring sul1 to sul3 genes assessed as antibiotic resistance breakpoint by agar dilution method. Type of assay: functional, Glutamicibacter arilaitensis. The gist of the method: as §1
In assay [12] the test system is Acinetobacter lwoffii. Nature of the assay: Antimicrobial activity against Acinetobacter lwoffii isolate C141 harboring sul1 to sul3 genes assessed as antibiotic resistance breakpoint by agar dilution method. Format: functional. In a few lines:
as §1

Another assay concerns Pseudomonas lini. Nature of the assay: Antimicrobial activity against Pseudomonas lini isolate C701 harboring sul1 to sul3 genes assessed as antibiotic resistance breakpoint by agar dilution method. Format: functional. In a few lines: as §1
Assay [13] in a line: Antimicrobial activity against Psychrobacter sp. DY9-2 isolate C711 harboring sul1 to sul3 genes assessed as antibiotic resistance breakpoint by agar dilution method. Format: functional. In a few lines: as §2
For a further assay, the system named is Acinetobacter baumannii. Nature of the assay: Antimicrobial activity against Acinetobacter baumannii isolate C442 harboring sul1 to sul3 genes assessed as antibiotic resistance breakpoint by agar dilution method. Type of assay: functional. In a few lines: as §1
The test system of assay [14] is Aerococcus viridans. Nature of the assay: Antimicrobial activity against Aerococcus viridans isolate PGS22 harboring sul1 to sul3 genes assessed as antibiotic resistance breakpoint by agar dilution method. Type of assay: functional. In a few lines:
as §1

In assay [15] the test system is Lysinibacillus sphaericus. The experiment in a line: Antimicrobial activity against Bacillus sphaericus isolate C237 harboring sul1 to sul3 genes assessed as antibiotic resistance breakpoint by agar dilution method. Type of assay: functional. The gist of the method:
as §1

The nature of assay [16]: Antimicrobial activity against Acinetobacter sp. N2 isolate C439 harboring sul1 to sul3 genes assessed as antibiotic resistance breakpoint by agar dilution method. Format: functional. In a few lines: as §1
The subject of assay [17] is Acinetobacter lwoffii. The experiment in a line: Antimicrobial activity against Acinetobacter lwoffii isolate C2 harboring sul1 to sul3 genes assessed as antibiotic resistance breakpoint by agar dilution method. Type of assay: functional. The gist of the method:
as §1

For another assay, the system named is Pseudomonas borealis. Nature of the assay: Antimicrobial activity against Pseudomonas borealis isolate C5 harboring sul1 to sul3 genes assessed as antibiotic resistance breakpoint by agar dilution method. Type of assay: functional. In a few lines: as §1
Assay [18] deals with Aerococcus viridans. Nature of the assay: Antimicrobial activity against Aerococcus viridans isolate PGS21 harboring sul1 to sul3 genes assessed as antibiotic resistance breakpoint by agar dilution method. Type of assay: functional. The gist of the method:
as §1

The next assay concerns Enterococcus hirae. Nature of the assay: Antimicrobial activity against Enterococcus hirae isolate PGS48 harboring sul1 to sul3 genes assessed as antibiotic resistance breakpoint by agar dilution method. Format: functional. In a few lines: as §1
A further assay concerns Providencia stuartii. The experiment in a line: Antimicrobial activity against Providencia stuartii isolate C167 harboring sul1 to sul3 genes assessed as antibiotic resistance breakpoint by agar dilution method. Type of assay: functional. The gist of the method:
as §1

The subject of assay [19] is Stenotrophomonas maltophilia. Nature of the assay: Antimicrobial activity against Stenotrophomonas maltophilia isolate C422 harboring sul1 to sul3 genes assessed as antibiotic resistance breakpoint by agar dilution method. Format: functional. In a few lines:
as §2

In a further assay the test system is Enterococcus sulfureus. The experiment in a line: Antimicrobial activity against Enterococcus sulfureus isolate PGS61 harboring sul1 to sul3 genes assessed as antibiotic resistance breakpoint by agar dilution method. Format: functional. In a few lines:
as §1

Assay [20] is described as follows: Antimicrobial activity against Psychrobacter ikaite isolate C410 harboring sul1 to sul3 genes assessed as antibiotic resistance breakpoint by agar dilution method. Type of assay: functional. In a few lines: as §2
Another assay relates to Pseudomonas fluorescens. The experiment in a line: Antimicrobial activity against Pseudomonas fluorescens isolate C131 harboring sul1 to sul3 genes assessed as antibiotic resistance breakpoint by agar dilution method. Format: functional. In a few lines: as §1

Regarding `CCn1cc(C(=O)O)c(=O)c2ccc(C)nc21` [NALIDIXIC ACID], the Activity (in [1]; with Bacillus psychrodurans; in [2]; in assay [3]; in [4]; with Pseudomonas putida) was 16 µg/mL each time. In addition, the Activity (with Acinetobacter lwoffii [5]; in assay [6]; in assay [7]; in assay [8]; with Shigella flexneri; in the assay with Acinetobacter lwoffii [9]) was 16 µg/mL each time. Also, the Activity (in the assay with Acinetobacter lwoffii [10]; in assay [11]; in the assay with Acinetobacter lwoffii [12]; in the assay with Pseudomonas lini; in [13]; with Acinetobacter baumannii) was 16 µg/mL throughout. Besides, the Activity (in the assay with Aerococcus viridans [14]; in assay [15]; in assay [16]; with Acinetobacter lwoffii [17]) was 16 µg/mL each time.
Take `O=C(N[C@H](CO)[C@H](O)c1ccc([N+](=O)[O-])cc1)C(Cl)Cl` [CHLORAMPHENICOL]: the Activity (in assay [1]; with Bacillus psychrodurans; in assay [2]; in [3]; in assay [4]; in the assay on Pseudomonas putida) was 16 µg/mL throughout. Further, the Activity (in the assay with Acinetobacter lwoffii [5]; in assay [6]; in the assay with Shigella flexneri; with Pseudomonas borealis; with Acinetobacter lwoffii [10]; in [11]) was 16 µg/mL throughout. Further, the Activity with Acinetobacter lwoffii [12], in the assay with Acinetobacter baumannii, with Aerococcus viridans [18], in the assay on Aerococcus viridans [14] and in the assay with Acinetobacter lwoffii [17] was 16 µg/mL each time.
For the compound `NC[C@H]1O[C@H](O[C@H]2[C@H](O)[C@@H](O[C@H]3O[C@H](CO)[C@@H](O)[C@H](N)[C@H]3O)[C@H](N)C[C@@H]2N)[C@H](O)[C@@H](O)[C@@H]1O` [KANAMYCIN], the Activity with Bacillus psychrodurans, in the assay on Shigella flexneri and with Acinetobacter lwoffii [12] was 16 µg/mL each time.
Take `NC[C@@H]1O[C@H](O[C@H]2[C@@H](O)[C@H](O[C@@H]3[C@@H](O)[C@H](N)C[C@H](N)[C@H]3O[C@H]3O[C@H](CN)[C@@H](O)[C@H](O)[C@H]3N)O[C@@H]2CO)[C@H](N)[C@@H](O)[C@@H]1O` [FRAMYCETIN]: the Activity (in the assay on Bacillus psychrodurans; with Pseudomonas putida; in the assay on Acinetobacter lwoffii [5]; in assay [6]; in the assay with Shigella flexneri; in [11]) was 8 µg/mL each time. The Activity in the assay on Acinetobacter lwoffii [12] and in the assay with Aerococcus viridans [14] was 8 µg/mL in each case.
For `CN[C@@H]1[C@H](O[C@H]2[C@H](O[C@H]3[C@H](O)[C@@H](O)[C@H](N=C(N)N)[C@@H](O)[C@@H]3N=C(N)N)O[C@@H](C)[C@]2(O)C=O)O[C@@H](CO)[C@H](O)[C@H]1O` [STREPTOMYCIN], the Activity (with Enterococcus hirae; with Providencia stuartii; in assay [19]; in assay [1]; with Bacillus psychrodurans; in assay [2]) was 16 µg/mL throughout. For the same compound, the Activity (in assay [3]; in [4]; with Acinetobacter lwoffii [5]; in assay [6]; in assay [7]; in assay [8]) was 16 µg/mL throughout. The Activity (in the assay with Shigella flexneri; in the assay on Acinetobacter lwoffii [9]; with Acinetobacter lwoffii [10]; in assay [11]; with Acinetobacter lwoffii [12]; in the assay on Pseudomonas lini) was 16 µg/mL each time. Also, the Activity (in assay [13]; in the assay on Aerococcus viridans [14]; with Enterococcus sulfureus; in assay [15]; in assay [16]; in the assay on Acinetobacter lwoffii [17]) was 16 µg/mL throughout.
Turning to `COc1cc(Cc2cnc(N)nc2N)cc(OC)c1OC` [TRIMETHOPRIM], the Activity (in assay [1]; in assay [2]; in assay [3]; in assay [4]; in the assay on Acinetobacter lwoffii [5]; in assay [6]) was 16 µg/mL in each case. Further, the Activity (in assay [7]; in the assay on Shigella flexneri; in the assay with Acinetobacter lwoffii [10]; in the assay on Acinetobacter lwoffii [12]; in the assay on Pseudomonas lini; in [13]) was 16 µg/mL in each case. Also, the Activity (in [15]; in [16]; in the assay on Acinetobacter lwoffii [17]) was 16 µg/mL throughout.
Take `CC1(C)S[C@@H]2[C@H](NC(=O)[C@H](N)c3ccccc3)C(=O)N2[C@H]1C(=O)O` [AMPICILLIN]: the Activity in the assay with Pseudomonas putida, with Shigella flexneri, in the assay with Acinetobacter lwoffii [12] and in the assay with Pseudomonas lini was 16 µg/mL in each case.
With `CN(C)[C@@H]1C(O)=C(C(N)=O)C(=O)[C@@]2(O)C(O)=C3C(=O)c4c(O)cccc4[C@@](C)(O)[C@H]3C[C@@H]12` [TETRACYCLINE], the Activity (in the assay with Enterococcus hirae; in the assay with Providencia stuartii; in [1]; in the assay on Bacillus psychrodurans; in assay [2]; in assay [3]) was 8 µg/mL each time. Further, the Activity (in assay [4]; with Pseudomonas putida; in the assay with Acinetobacter lwoffii [5]; in [6]; in assay [20]; in assay [7]) was 8 µg/mL each time. Also, the Activity (in the assay on Shigella flexneri; in the assay on Pseudomonas fluorescens; with Pseudomonas borealis; in the assay on Acinetobacter lwoffii [10]; in [11]; in the assay on Acinetobacter lwoffii [12]) was 8 µg/mL throughout. Moreover, the Activity (in assay [13]; in the assay on Acinetobacter baumannii; in the assay with Aerococcus viridans [18]; with Aerococcus viridans [14]; with Enterococcus sulfureus; in assay [16]) was 8 µg/mL each time. In addition, the Activity in the assay on Acinetobacter lwoffii [17] worked out at 8 µg/mL.
